Experimental findings from ChEMBL document CHEMBL1156338 (J Med Chem, 2010) are described below.

For data set [1], the target named is T1, Mitogen-activated protein kinase 13 (Homo sapiens, UniProt O15264).
T1 sequence (O15264 whole entry): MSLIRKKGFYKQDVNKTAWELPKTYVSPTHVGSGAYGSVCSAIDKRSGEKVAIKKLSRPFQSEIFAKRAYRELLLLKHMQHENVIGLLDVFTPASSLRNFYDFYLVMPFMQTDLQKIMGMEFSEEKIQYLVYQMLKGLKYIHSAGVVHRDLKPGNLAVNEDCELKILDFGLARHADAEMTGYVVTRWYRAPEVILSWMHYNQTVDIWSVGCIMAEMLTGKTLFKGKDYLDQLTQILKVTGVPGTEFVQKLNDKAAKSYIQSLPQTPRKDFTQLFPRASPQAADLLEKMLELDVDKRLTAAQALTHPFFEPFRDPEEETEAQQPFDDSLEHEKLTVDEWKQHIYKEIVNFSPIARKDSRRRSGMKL
The data set is described as follows: Inhibition of p38delta.

The target in another data set is Cytochrome P450 3A4 (Homo sapiens, UniProt P08684). Briefly: Inhibition of CYP3A4 in human liver microsomes. It counts as ADME, Microsome.
Chain of Cytochrome P450 3A4 (P08684 whole entry): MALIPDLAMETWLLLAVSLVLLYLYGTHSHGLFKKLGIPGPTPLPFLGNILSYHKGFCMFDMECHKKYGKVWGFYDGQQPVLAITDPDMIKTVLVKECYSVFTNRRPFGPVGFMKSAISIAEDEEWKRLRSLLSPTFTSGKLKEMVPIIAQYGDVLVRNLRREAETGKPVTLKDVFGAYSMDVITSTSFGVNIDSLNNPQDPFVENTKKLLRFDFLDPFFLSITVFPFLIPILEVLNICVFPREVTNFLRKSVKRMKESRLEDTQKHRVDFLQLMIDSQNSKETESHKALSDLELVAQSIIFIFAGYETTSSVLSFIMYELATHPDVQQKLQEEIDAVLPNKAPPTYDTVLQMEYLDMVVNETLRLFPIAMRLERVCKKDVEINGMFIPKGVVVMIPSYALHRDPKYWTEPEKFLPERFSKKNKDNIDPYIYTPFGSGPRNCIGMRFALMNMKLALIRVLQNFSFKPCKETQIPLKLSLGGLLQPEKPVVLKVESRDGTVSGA
In data set [2] the target is Platelet-derived growth factor receptor alpha (Homo sapiens, UniProt P16234). Briefly: Inhibition of PDGFRalpha at 1 uM relative to control.
Chain of Platelet-derived growth factor receptor alpha (P16234 whole entry): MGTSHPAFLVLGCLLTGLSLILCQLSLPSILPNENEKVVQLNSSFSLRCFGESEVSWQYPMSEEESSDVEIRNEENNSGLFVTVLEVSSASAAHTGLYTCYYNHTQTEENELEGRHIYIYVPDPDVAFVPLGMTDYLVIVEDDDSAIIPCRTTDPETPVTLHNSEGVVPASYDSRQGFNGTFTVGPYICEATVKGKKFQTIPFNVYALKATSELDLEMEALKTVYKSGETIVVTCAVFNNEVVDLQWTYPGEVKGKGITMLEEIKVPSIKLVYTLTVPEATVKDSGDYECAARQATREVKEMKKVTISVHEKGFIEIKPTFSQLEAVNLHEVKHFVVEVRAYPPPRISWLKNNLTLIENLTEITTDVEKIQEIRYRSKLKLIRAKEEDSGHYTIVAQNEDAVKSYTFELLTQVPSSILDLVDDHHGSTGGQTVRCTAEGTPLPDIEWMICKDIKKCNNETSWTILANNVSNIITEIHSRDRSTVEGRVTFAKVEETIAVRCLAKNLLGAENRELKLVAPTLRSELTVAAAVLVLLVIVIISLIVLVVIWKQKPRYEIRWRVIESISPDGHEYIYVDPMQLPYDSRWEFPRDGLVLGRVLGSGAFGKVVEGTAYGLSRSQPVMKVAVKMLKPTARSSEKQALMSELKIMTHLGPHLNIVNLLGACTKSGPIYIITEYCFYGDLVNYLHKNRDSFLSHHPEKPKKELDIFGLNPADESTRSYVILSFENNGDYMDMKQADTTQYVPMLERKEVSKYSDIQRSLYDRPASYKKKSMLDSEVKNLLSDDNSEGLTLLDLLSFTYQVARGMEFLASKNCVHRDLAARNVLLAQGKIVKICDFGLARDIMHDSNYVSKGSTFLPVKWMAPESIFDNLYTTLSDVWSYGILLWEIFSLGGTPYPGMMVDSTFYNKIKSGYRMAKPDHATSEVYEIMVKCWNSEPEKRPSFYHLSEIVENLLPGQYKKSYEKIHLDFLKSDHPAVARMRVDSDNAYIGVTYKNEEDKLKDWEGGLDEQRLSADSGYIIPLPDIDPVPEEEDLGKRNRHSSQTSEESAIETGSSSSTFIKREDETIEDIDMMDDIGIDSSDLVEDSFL
Data set [3] can be described thus: Plasma protein binding in rat by ultrafiltration method. It is filed as ADME, cell-free. As to conditions: read-out: PPB (converted).
Data set [4] deals with T2, Mitogen-activated protein kinase 12 (Homo sapiens, UniProt P53778).
T2 sequence (P53778 whole entry): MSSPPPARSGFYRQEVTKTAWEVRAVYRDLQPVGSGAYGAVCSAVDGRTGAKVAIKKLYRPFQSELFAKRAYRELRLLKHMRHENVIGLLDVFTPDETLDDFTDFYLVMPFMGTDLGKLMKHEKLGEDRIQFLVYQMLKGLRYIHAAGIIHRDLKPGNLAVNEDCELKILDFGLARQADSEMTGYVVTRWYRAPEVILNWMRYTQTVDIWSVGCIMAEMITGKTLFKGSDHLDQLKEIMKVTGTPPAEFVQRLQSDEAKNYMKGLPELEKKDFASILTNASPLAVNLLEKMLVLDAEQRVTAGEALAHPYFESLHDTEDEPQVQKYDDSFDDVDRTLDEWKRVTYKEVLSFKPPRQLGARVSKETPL
Briefly: Inhibition of p38-gamma.

Data set [5] is described as follows: AUC (0 to 24 hrs) in porcine type 2 collagen-induced arthritis Lewis rat model at 0.01 to 1 mg/kg, po. It is filed as ADME, organism-based. Set-up: dose 0.01-1 mg/kg, route oral. The following applies: in vivo.
In data set [6] the target is RAF proto-oncogene serine/threonine-protein kinase (Homo sapiens, UniProt P04049). The data set is described as follows: Binding affinity to RAF1.
Chain of RAF proto-oncogene serine/threonine-protein kinase (P04049 whole entry): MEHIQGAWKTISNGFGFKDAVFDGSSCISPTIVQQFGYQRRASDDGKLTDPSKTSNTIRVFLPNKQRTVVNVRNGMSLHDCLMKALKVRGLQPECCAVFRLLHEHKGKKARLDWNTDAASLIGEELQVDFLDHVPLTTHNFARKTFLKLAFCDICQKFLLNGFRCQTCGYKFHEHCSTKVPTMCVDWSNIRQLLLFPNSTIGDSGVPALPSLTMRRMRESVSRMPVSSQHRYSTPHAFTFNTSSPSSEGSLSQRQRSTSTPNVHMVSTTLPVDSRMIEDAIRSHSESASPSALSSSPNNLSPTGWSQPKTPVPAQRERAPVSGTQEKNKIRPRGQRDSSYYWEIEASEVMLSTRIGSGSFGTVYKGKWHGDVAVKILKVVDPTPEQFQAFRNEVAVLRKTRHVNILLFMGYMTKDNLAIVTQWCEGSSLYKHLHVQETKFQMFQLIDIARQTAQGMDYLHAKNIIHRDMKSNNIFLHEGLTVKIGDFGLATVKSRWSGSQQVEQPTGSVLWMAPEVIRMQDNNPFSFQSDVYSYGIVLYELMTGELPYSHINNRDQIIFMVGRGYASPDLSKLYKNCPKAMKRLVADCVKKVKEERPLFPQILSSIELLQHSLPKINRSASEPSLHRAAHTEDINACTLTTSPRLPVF
The next data set concerns THP-1. Briefly: Inhibition of LPS-induced TNFalpha production in human THP1 cells after 3 hrs. The following applies: Homo sapiens, THP-1, 3 h; read-out: IC50. It counts as functional, cell-based. The procedure, abridged:
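THP-1 cells at 1.5 x 10^6/mL in RPMI 1640, 10% heat-inactivated FBS, NEAA, 30 μM βME. 3-fold serial compound dilutions in DMSO, then LPS stimulation for 3 h at 37 C, 5% CO2. Secreted TNF-alpha read by electrochemiluminescent immunoassay; percent of DMSO control; IC50 is the mean of at least three independent curves.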

The test system of data set [7] is Rattus norvegicus. The data set is described as follows: Inhibition of MAPKAP2 phosphorylation in porcine type 2 collagen-induced arthritis Lewis rat ankles at 0.01 to 1 mg/kg, po by Western blotting. It counts as functional. The following applies: dose mg/kg 0.01-1. Put shortly:
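Oral dosing once daily for 7 days in collagen-induced arthritic Lewis rats, vehicle 15% HPBCD, 1% HPMC, 1% Pluronic F68, pH 2.2. Ankles (n = 2/group) frozen at sacrifice, pulverized and lysed; 15 μg protein per lane for Western blot with phospho-MK2 antibody. Signal normalized to Akt and expressed as percent of vehicle-treated arthritic control.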
On the technique in general: Immunoblotting shows a protein as a band on a membrane.

The subject of data set [8] is Rattus norvegicus. Briefly: Antiarthritic activity against porcine type 2 collagen-induced arthritis in po dosed Lewis rat model assessed as reduction of paw swelling administered qd for 7 days relative to control. It is filed as functional. The procedure, abridged: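 Arthritis induced by intradermal porcine type II collagen emulsified 1:1 in incomplete Freund's adjuvant; rats grouped at disease onset (day 0, 10-12 days after immunization). Oral dosing once daily for 7 days in vehicle 15% HPBCD, 1% HPMC, 1% Pluronic F68, pH 2.2.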

The nature of data set [9]: Oral bioavailability in Sprague-Dawley rat at 2 mg/kg. It is filed as ADME, organism-based. The following applies: in vivo.
Data set [10] in a line: Plasma protein binding in human by ultrafiltration method. It is filed as ADME, cell-free. The following applies: read-out: PPB (converted).
In data set [11] the target is T3, Mitogen-activated protein kinase 11 (Homo sapiens, UniProt Q15759). The data set is described as follows: Inhibition of p38beta at 1 uM relative to control.
T3 sequence (Q15759 whole entry): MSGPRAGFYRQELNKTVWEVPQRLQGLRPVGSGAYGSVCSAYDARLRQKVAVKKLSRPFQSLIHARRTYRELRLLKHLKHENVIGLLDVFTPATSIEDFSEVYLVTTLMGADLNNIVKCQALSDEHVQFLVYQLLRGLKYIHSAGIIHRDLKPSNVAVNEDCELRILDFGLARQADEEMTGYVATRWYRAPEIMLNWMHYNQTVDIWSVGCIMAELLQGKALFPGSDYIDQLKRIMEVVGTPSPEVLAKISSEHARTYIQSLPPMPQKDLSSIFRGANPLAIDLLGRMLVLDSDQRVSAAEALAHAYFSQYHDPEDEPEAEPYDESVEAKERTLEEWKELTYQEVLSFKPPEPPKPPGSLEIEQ
Data set [12] concerns the target T4, Nuclear receptor subfamily 1 group I member 2 (Homo sapiens, UniProt O75469).
T4 sequence (O75469 whole entry): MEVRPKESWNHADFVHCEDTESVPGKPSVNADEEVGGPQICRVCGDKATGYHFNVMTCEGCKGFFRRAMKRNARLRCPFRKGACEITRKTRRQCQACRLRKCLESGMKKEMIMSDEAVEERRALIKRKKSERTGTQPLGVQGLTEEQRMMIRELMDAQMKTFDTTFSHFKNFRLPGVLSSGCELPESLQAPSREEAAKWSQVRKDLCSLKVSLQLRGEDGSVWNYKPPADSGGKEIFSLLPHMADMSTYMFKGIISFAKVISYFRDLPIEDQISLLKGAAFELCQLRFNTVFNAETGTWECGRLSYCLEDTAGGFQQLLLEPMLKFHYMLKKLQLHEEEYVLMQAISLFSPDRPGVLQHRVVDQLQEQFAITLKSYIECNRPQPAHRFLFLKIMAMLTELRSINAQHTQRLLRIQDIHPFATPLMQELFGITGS
The data set is described as follows: Transactivation of human PXR expressed in HepG2 cells at 2 uM after 24 hrs by luciferase reporter gene assay relative to rifampin. It is filed as cell-based. As to conditions: hepg2, 24 h. Put shortly:
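HepG2 cells transfected with a CYP3A4-promoter luciferase reporter and human PXR cDNA. Compound added from DMSO stocks to final 2 and 10 μM in buffer and incubated 24 h. Luciferase activity read by chemiluminescence and reported as percent of the rifampin (10 μM) positive control.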

Data set [13] in a line: Volume of distribution at steady state in Sprague-Dawley rat at 2 mg/kg, iv. It is filed as ADME, organism-based. Set-up: dose 2 mg/kg, route intravenous. The following applies: in vivo, read-out: Vdss.
Another data set deals with V79. Briefly: Genotoxicity in Chinese hamster V79 cells by micronucleus test. It is filed as toxicity, cell-based, Cricetulus griseus.
The nature of data set [14]: in vitro. The following applies: human, Caco-2.
The target in data set [15] is T3, Mitogen-activated protein kinase 11. The data set is described as follows: Binding affinity to p38beta.
Data set [16] in a line: in vitro. The following applies: human, Caco-2. This is another data set of the same source.

Molecules are shown by their SMILES.

Take `Cc1ccc(C(=O)NC2CC2)cc1-c1cc2cnn(-c3c(F)cccc3F)c2n(C)c1=O`: the Ki was 2100 nM in [1] and 3500 nM in data set [4]. Further, the IC50 against Cytochrome P450 3A4 was above 25000 nM; in the data set with THP-1, 0.6 nM. The inhibition in [2] and in [11] was below 50% throughout. Also, the results for the fraction unbound in [3] and in data set [10] were 0.087 and 0.079, respectively. The same compound yielded an AUC(0-t) in data set [5] of 0.18 µM·h. In addition, the results for the Kd in data set [6] and in data set [15] were 1100 nM and 0.67 nM, respectively. For the same compound, the ED50 in the data set on Rattus norvegicus [7] and in the data set on Rattus norvegicus [8] (168 h) was at most 0.01 mg/kg throughout. For the same compound, the results for the Activity entry (with Rattus norvegicus [8]; in data set [12]; in the data set with V79) were “Dose-dependent effect”, 5% and “Non-toxic”, respectively. In data set [9], the bioavailability is 43%. In addition, the Vd in data set [13] worked out at 0.837 L/kg. The compound further came in with a Papp A→B in “in vitro [14]” of 27 ×10⁻⁶ cm/s. The Papp B→A in the data set “in vitro [16]” was 27 ×10⁻⁶ cm/s.

As usually defined, the Ki is a measure of affinity in units of concentration, obtained from inhibition or displacement. A high value points to weaker binding. One may read the IC50 as the concentration needed to halve the response being measured. Broadly, the inhibition is the change of the read-out against control, counted positive when it falls. Lower therefore signals a weak effect. What is called AUC(0-t) is exposure summed from dosing to a finite time, without extrapolation to infinity. Low readings indicate less exposure, high ones more exposure. The term Kd denotes a measure of binding affinity in units of concentration. Higher therefore signals lower affinity. As usually defined, the ED50 is the dose at which the effect has come halfway, by size or by number of responders. A word on the bioavailability: it is dose-corrected exposure relative to a reference, in per cent. Low values mean little systemic uptake, high ones much systemic uptake. In general, Papp A→B refers to the apparent permeability from the apical to the basolateral side of a cell layer. Lower therefore signals slow passage. What is called Papp B→A is the apparent permeability from the basolateral to the apical side of a cell layer.
